According to ChEMBL document CHEMBL3286367, “Synthesis of new class of spirocarbocycle derivatives by multicomponent domino reaction and their evaluation for antimicrobial, anticancer activity and molecular docking studies” (2014):
Values after ≈ are worked out from the molar mass of the structure shown.

Legend:
A549 [1] = test: Anticancer activity against human A549 cells assessed as cell growth inhibition at 30 ug/ml by MTT assay; format: functional; settings: read-out: GI
In short: (§1)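 A549 cells kept in DMEM with 10% FBS, 2 mM L-glutamine, penicillin/streptomycin, pH 7.2. Seeded at 5000 cells/well in medium with compound at 5–50 µg/mL. Grown at 37 °C, 5% CO2. Medium then replaced by 1 mg/mL MTT for 4 h and formazan dissolved in DMSO. Absorbance read at 540 nm; three replicate experiments.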

Micrococcus luteus [2] = test: Antimicrobial activity against Micrococcus luteus MTCC 106 assessed as absence of visible growth after 48 to 72 hrs; format: functional
Staphylococcus aureus [3] = test: Antimicrobial activity against methicillin-resistant Staphylococcus aureus assessed as zone of inhibition at 1 mg/disc after 24 hrs incubation by disc diffusion assay; format: functional
In short: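 Inoculum grown in Mueller Hinton broth 24 h at 37°C, swabbed onto Mueller Hinton agar and dried 10 min. Discs loaded at 1 mg/disc, then 30 min at room temperature for diffusion. Plates incubated 24 h at 37°C. Solvent negative control; streptomycin positive control. Zone of inhibition read in mm; experiment done twice.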

Shigella flexneri [4] = test: Antimicrobial activity against Shigella flexneri MTCC 1457 assessed as zone of inhibition at 1 mg/disc after 24 hrs incubation by disc diffusion assay; format: functional
In short: (§2)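 Inocula grown in Mueller Hinton broth for 24 h at 37 °C and swabbed onto Mueller Hinton agar. Discs carried 1 mg compound each and stood 30 min at room temperature before 24 h incubation at 37 °C. Solvent as negative control. Inhibition zones recorded in mm; experiment done twice.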

A549 [5] = test: Anticancer activity against human A549 cells assessed as cell growth inhibition at 10 ug/ml by MTT assay; format: functional; settings: read-out: GI; in short: as §1
[6] = tested on: Staphylococcus epidermidis; test: Antimicrobial activity against Staphylococcus epidermidis MTCC 3615 assessed as zone of inhibition at 1 mg/disc after 24 hrs incubation by disc diffusion assay; format: functional; in short: as §2
Staphylococcus aureus [7] = test: Antimicrobial activity against methicillin-resistant Staphylococcus aureus assessed as absence of visible growth after 48 to 72 hrs; format: functional
In short: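 Broth two-fold serial dilution in 96-well plates, 1000 to 7.81 µg/mL, compound dissolved in DMSO (2%). Inoculum grown in Mueller Hinton broth 24 h at 37°C. Streptomycin positive control. 5 µl of tested broth plated on MHA; MIC is the lowest concentration inhibiting visible growth on agar.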

Salmonella typhimurium [8] = test: Antimicrobial activity against Salmonella typhimurium MTCC 1251 assessed as zone of inhibition at 1 mg/disc after 24 hrs incubation by disc diffusion assay; format: functional, Salmonella enterica subsp. enterica serovar Typhimurium; in short: as §2
A549 [9] = test: Anticancer activity against human A549 cells assessed as cell growth inhibition at 5 ug/ml by MTT assay; format: functional; settings: read-out: GI; in short: as §1
Malassezia pachydermatis = test: Antifungal activity against Malassezia pachydermatis assessed as zone of inhibition at 1 mg/disc after 48 hrs incubation by disc diffusion assay; format: functional
In short: (§3)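 Disc diffusion on Mueller Hinton agar with swabbed cultures, 1 mg compound per disc. Discs stood 30 min at room temperature for diffusion, then plates incubated 48 h at 28 °C. Solvent as negative control. Yeast pre-grown in Sabouraud dextrose broth at 28 °C for 48-72 h; filamentous fungal spores came from SDA slants grown 10 days at 28 °C. Zone diameters in mm; run twice.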

Staphylococcus aureus [10] = test: Antimicrobial activity against Staphylococcus aureus MTCC 96 assessed as zone of inhibition at 1 mg/disc after 24 hrs incubation by disc diffusion assay; format: functional; in short: as §2
Proteus vulgaris [11] = test: Antimicrobial activity against Proteus vulgaris MTCC 1771 assessed as zone of inhibition at 1 mg/disc after 24 hrs incubation by disc diffusion assay; format: functional; in short: as §2
Salmonella typhimurium [12] = test: Antimicrobial activity against Salmonella typhimurium MTCC 1251 assessed as absence of visible growth after 48 to 72 hrs; format: functional, Salmonella enterica subsp. enterica serovar Typhimurium; settings: Salmonella enterica
A549 [13] = test: Anticancer activity against human A549 cells assessed as cell growth inhibition at 50 ug/ml by MTT assay; format: functional; settings: read-out: GI; in short: as §1
Klebsiella pneumoniae [14] = test: Antimicrobial activity against Klebsiella pneumonia MTCC 109 assessed as absence of visible growth after 24 hrs
Proteus vulgaris [15] = test: Antimicrobial activity against Proteus vulgaris MTCC 1771 assessed as absence of visible growth after 48 to 72 hrs; format: functional
Klebsiella aerogenes [16] = test: Antimicrobial activity against Enterobacter aerogenes MTCC 111 assessed as zone of inhibition at 1 mg/disc after 24 hrs incubation by disc diffusion assay; format: functional; in short: as §2
Micrococcus luteus [17] = test: Antimicrobial activity against Micrococcus luteus MTCC 106 assessed as zone of inhibition at 1 mg/disc after 24 hrs incubation by disc diffusion assay; format: functional; in short: as §2
[18] = tested on: Staphylococcus epidermidis; test: Antimicrobial activity against Staphylococcus epidermidis MTCC 3615 assessed as absence of visible growth after 24 hrs
A549 [19] = test: Anticancer activity against human A549 cells assessed as cell growth inhibition at 40 ug/ml by MTT assay; format: functional; settings: read-out: GI; in short: as §1
Klebsiella pneumoniae [20] = test: Antimicrobial activity against Klebsiella pneumonia MTCC 109 assessed as zone of inhibition at 1 mg/disc after 24 hrs incubation by disc diffusion assay; format: functional; in short: as §2
A549 [21] = test: Anticancer activity against human A549 cells assessed as cell growth inhibition at 20 ug/ml by MTT assay; format: functional; settings: read-out: GI; in short: as §1
Klebsiella aerogenes [22] = test: Antimicrobial activity against Enterobacter aerogenes MTCC 111 assessed as absence of visible growth after 48 to 72 hrs; format: functional
Candida albicans = test: Antifungal activity against Candida albicans MTCC 227 assessed as zone of inhibition at 1 mg/disc after 48 hrs incubation by disc diffusion assay; format: functional; in short: as §3
Shigella flexneri [23] = test: Antimicrobial activity against Shigella flexneri MTCC 1457 assessed as absence of visible growth after 48 to 72 hrs; format: functional
Staphylococcus aureus [24] = test: Antimicrobial activity against Staphylococcus aureus MTCC 96 assessed as absence of visible growth after 48 to 72 hrs; format: functional
Klebsiella pneumoniae [25] = test: Antimicrobial activity against Klebsiella pneumonia MTCC 109 assessed as absence of visible growth after 48 to 72 hrs; format: functional
Shigella flexneri [26] = test: Antimicrobial activity against Shigella flexneri MTCC 1457 assessed as absence of visible growth after 24 hrs
[27] = tested on: Staphylococcus epidermidis; test: Antimicrobial activity against Staphylococcus epidermidis MTCC 3615 assessed as absence of visible growth after 48 to 72 hrs; format: functional

Cc1ccc([C@H]2[C@@H]3CCCCC=C3C(C#N)=C(N)C23C(=O)c2ccccc2C3=O)cc1 (relative stereo)
inhibition of growth at 30 µg/mL (A549 [1]): 30.8% | MIC (Micrococcus luteus [2]): 250 µg/mL (≈ 612 µM) | inhibition zone (IZ) (Staphylococcus aureus [3]): 17 mm | inhibition zone (IZ) (Shigella flexneri [4]): 23 mm | inhibition of growth at 10 µg/mL (A549 [5]): 10.5% | inhibition zone (IZ) [6]: 16 mm | MIC (Staphylococcus aureus [7]): 125 µg/mL (≈ 306 µM) | inhibition zone (IZ) (Salmonella typhimurium [8]): 19 mm | inhibition of growth at 5 µg/mL (A549 [9]): 3.7% | inhibition zone (IZ) (Malassezia pachydermatis): 10 mm | inhibition zone (IZ) (Staphylococcus aureus [10]): 13 mm | inhibition zone (IZ) (Proteus vulgaris [11]): 22 mm | MIC (Salmonella typhimurium [12]): 125 µg/mL (≈ 306 µM) | inhibition of growth at 50 µg/mL (A549 [13]): 59.6% | MIC (Klebsiella pneumoniae [14]): 62.5 µg/mL (≈ 153 µM) | MIC (Proteus vulgaris [15]): 62.5 µg/mL (≈ 153 µM) | inhibition zone (IZ) (Klebsiella aerogenes [16]): 18 mm | inhibition zone (IZ) (Micrococcus luteus [17]): 10 mm | MIC [18]: 250 µg/mL (≈ 612 µM) | inhibition of growth at 40 µg/mL (A549 [19]): 46.6% | inhibition zone (IZ) (Klebsiella pneumoniae [20]): 20 mm | inhibition of growth at 20 µg/mL (A549 [21]): 18.6% | MIC (Klebsiella aerogenes [22]): 125 µg/mL (≈ 306 µM) | inhibition zone (IZ) (Candida albicans): 10 mm | MIC (Shigella flexneri [23]): 62.5 µg/mL (≈ 153 µM) | MIC (Staphylococcus aureus [24]): 250 µg/mL (≈ 612 µM)

N#CC1=C(N)[C@]2(C(=O)Nc3ccccc32)[C@@H](c2cccs2)[C@@H]2CCCC=C12
inhibition of growth at 30 µg/mL (A549 [1]): 67.8% | MIC (Micrococcus luteus [2]): 250 µg/mL (≈ 669 µM) | inhibition zone (IZ) (Staphylococcus aureus [3]): 21 mm | inhibition zone (IZ) (Shigella flexneri [4]): 25 mm | inhibition of growth at 10 µg/mL (A549 [5]): 45.8% | inhibition zone (IZ) [6]: 19 mm | MIC (Staphylococcus aureus [7]): 62.5 µg/mL (≈ 167 µM) | inhibition zone (IZ) (Salmonella typhimurium [8]): 15 mm | inhibition of growth at 5 µg/mL (A549 [9]): 25.7% | inhibition zone (IZ) (Malassezia pachydermatis): 12 mm | MIC (Klebsiella pneumoniae [25]): 125 µg/mL (≈ 335 µM) | inhibition zone (IZ) (Staphylococcus aureus [10]): 13 mm | inhibition zone (IZ) (Proteus vulgaris [11]): 23 mm | MIC (Salmonella typhimurium [12]): 250 µg/mL (≈ 669 µM) | MIC (Shigella flexneri [26]): 62.5 µg/mL (≈ 167 µM) | inhibition of growth at 50 µg/mL (A549 [13]): 83.9% | MIC (Proteus vulgaris [15]): 62.5 µg/mL (≈ 167 µM) | inhibition zone (IZ) (Klebsiella aerogenes [16]): 17 mm | inhibition zone (IZ) (Micrococcus luteus [17]): 15 mm | MIC [27]: 125 µg/mL (≈ 335 µM) | inhibition of growth at 40 µg/mL (A549 [19]): 75.9% | inhibition zone (IZ) (Klebsiella pneumoniae [20]): 16 mm | inhibition of growth at 20 µg/mL (A549 [21]): 62.4% | MIC (Klebsiella aerogenes [22]): 125 µg/mL (≈ 335 µM) | inhibition zone (IZ) (Candida albicans): 10 mm | MIC (Staphylococcus aureus [24]): 250 µg/mL (≈ 669 µM)
